According to ChEMBL document CHEMBL2169836 (J Med Chem, 2012):

Assays:
[1] = Permeability of the compound by PAMPA; format: ADME; details: read-out: permeability
In short: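 Donor buffers were set to pH 5.0, 6.2 and 7.4 with NaOH, and ASB7.4 buffer was used as acceptor. Filters (0.45 pore, 125 μm thick) were lipid-coated. A 10 mM DMSO stock was diluted to 41.7 μM in donor buffer. The sandwich was incubated 4 h without stirring. Reference, donor and acceptor concentrations were read in duplicate by UV plate reader, and ratings were assigned from permeation velocity.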

[2] = Metabolic stability in human liver microsomes at 1 uM up to 60 mins by LC/MS/MS analysis relative to hepatic blood flow; format: ADME, Microsome; details: read-out: Stability
[3] = Metabolic stability in rat liver microsomes at 1 uM up to 60 mins by LC/MS/MS analysis relative to hepatic blood flow; format: ADME, Microsome; details: read-out: Stability
[4] = biological target: Sodium/hydrogen exchanger 1 (Homo sapiens, UniProt P19634); experiment: Inhibition of NHE1 in human HT-29 cells assessed as intracellular pH change after 30 mins; format: cell-based
Sequence of Sodium/hydrogen exchanger 1 (P19634 whole entry): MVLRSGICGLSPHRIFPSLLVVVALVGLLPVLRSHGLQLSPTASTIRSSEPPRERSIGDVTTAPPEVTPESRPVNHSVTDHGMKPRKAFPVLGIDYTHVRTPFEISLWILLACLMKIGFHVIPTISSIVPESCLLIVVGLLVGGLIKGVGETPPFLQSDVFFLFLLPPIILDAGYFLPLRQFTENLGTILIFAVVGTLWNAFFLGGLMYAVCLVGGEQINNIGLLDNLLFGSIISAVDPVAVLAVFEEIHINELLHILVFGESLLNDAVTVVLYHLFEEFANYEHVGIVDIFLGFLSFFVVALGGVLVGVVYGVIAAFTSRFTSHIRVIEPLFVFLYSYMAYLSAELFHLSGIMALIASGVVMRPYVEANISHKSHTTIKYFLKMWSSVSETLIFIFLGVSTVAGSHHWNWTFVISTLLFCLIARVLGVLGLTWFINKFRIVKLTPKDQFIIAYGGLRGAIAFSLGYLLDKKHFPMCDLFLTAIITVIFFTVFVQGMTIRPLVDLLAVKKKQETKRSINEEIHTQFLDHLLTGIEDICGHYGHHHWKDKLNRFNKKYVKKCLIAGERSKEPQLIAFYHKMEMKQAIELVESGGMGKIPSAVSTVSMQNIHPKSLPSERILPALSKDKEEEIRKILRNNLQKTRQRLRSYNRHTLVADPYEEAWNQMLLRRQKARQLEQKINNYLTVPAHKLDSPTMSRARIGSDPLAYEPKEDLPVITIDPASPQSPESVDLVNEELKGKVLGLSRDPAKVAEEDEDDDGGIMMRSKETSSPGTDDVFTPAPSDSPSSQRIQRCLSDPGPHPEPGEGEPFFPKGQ

Cytochrome P450 3A4 = Cytochrome P450 3A4 (Homo sapiens, UniProt P08684); experiment: Inhibition of CYP3A4 in human liver microsomes using 7-benzyloxy-4-(trifluoromethyl)-coumarin as substrate after 30 mins by LC/MS/MS analysis; format: ADME, Microsome
Sequence of Cytochrome P450 3A4 (P08684 whole entry): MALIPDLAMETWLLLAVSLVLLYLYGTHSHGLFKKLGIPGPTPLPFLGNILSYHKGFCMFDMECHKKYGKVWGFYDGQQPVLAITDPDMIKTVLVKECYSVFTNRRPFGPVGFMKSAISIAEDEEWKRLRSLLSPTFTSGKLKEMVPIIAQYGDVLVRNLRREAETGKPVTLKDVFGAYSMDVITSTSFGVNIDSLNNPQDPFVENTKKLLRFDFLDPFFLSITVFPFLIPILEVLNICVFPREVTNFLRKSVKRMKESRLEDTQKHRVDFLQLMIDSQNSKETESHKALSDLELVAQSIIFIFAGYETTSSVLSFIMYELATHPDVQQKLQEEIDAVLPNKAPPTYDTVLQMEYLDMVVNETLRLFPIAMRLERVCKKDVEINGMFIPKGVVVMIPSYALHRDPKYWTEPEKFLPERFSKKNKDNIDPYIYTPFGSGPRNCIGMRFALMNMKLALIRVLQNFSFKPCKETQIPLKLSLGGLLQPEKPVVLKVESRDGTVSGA

Cytochrome P450 2D6 = Cytochrome P450 2D6 (Homo sapiens, UniProt P10635); experiment: Inhibition of CYP2D6 in human liver microsomes using 3-[2-(N,N-diethyl-N-methylamino)ethyl]-7- methoxy-4-methylcoumarin as substrate after 45 mins by LC/MS/MS analysis; format: ADME, Microsome
Sequence of Cytochrome P450 2D6 (P10635 whole entry): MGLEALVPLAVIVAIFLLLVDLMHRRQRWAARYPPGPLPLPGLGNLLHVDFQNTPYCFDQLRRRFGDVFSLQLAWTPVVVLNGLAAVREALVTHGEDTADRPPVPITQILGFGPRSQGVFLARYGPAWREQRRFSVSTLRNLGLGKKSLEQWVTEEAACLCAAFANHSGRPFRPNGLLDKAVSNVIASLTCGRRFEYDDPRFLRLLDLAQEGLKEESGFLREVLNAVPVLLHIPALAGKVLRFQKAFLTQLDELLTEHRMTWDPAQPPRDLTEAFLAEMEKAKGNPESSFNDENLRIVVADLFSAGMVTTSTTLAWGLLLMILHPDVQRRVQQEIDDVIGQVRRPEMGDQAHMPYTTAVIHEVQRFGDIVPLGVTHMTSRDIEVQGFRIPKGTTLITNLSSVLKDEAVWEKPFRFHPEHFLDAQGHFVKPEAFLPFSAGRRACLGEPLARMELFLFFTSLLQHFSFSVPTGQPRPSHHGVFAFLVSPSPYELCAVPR

Cytochrome P450 2C9 = Cytochrome P450 2C9 (Homo sapiens, UniProt P11712); experiment: Inhibition of CYP2C9 in human liver microsomes using 7-methoxy-4-(trifluoromethyl)-coumarin as substrate after 45 mins by LC/MS/MS analysis; format: ADME, Microsome
Sequence of Cytochrome P450 2C9 (P11712 whole entry): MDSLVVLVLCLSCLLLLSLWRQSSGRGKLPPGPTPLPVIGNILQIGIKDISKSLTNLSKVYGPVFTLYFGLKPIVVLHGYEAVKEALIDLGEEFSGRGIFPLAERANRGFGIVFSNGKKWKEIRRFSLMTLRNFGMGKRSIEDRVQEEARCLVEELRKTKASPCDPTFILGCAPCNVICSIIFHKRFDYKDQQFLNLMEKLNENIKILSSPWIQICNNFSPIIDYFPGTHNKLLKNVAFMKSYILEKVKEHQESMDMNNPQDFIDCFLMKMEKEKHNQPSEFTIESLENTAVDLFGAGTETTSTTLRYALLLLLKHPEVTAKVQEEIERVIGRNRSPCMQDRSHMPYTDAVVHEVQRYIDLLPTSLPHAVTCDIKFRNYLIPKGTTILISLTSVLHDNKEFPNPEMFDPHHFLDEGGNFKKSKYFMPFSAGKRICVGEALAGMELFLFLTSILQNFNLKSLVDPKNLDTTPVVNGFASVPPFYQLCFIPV

Cytochrome P450 2C19 = Cytochrome P450 2C19 (Homo sapiens, UniProt P33261); experiment: Inhibition of CYP2C19 in human liver microsomes using 7-ethoxy-3-cyanocoumarin as substrate after 45 mins by LC/MS/MS analysis; format: ADME, Microsome
Sequence of Cytochrome P450 2C19 (P33261 whole entry): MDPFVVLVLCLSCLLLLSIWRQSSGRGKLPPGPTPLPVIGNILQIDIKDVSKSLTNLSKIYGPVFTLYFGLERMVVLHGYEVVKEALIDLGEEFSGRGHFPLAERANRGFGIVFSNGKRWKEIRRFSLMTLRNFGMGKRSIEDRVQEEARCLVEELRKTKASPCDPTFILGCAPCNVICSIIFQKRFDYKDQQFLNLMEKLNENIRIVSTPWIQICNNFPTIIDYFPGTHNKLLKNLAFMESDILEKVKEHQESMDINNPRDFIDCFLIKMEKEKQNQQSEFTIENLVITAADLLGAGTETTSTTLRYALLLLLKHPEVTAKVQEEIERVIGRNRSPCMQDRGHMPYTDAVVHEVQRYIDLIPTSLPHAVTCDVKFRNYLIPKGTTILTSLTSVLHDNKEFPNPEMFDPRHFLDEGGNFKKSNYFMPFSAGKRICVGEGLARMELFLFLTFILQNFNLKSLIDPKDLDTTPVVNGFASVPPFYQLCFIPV

[5] = Volume of distribution at steady state in jugular and femoral vein precannulated Sprague-Dawley rat at 1 mg/kg, iv by LC/MS/MS analysis; format: ADME, organism-based; design: dose 1 mg/kg, route intravenous; details: in vivo, read-out: Vdss
[6] = Mean resident time in jugular and femoral vein precannulated Sprague-Dawley rat at 1 mg/kg, iv by LC/MS/MS analysis; format: ADME, organism-based; design: dose 1 mg/kg, route intravenous; details: in vivo
Rattus norvegicus = experiment: Clearance in jugular and femoral vein precannulated Sprague-Dawley rat at 1 mg/kg, iv by LC/MS/MS analysis relative to hepatic blood flow; format: ADME, organism-based, Liver; design: dose 1 mg/kg, route intravenous; details: in vivo

| Papp [1] | hepatic extraction ratio at 1 h, 1 µM [2] | hepatic extraction ratio at 1 h, 1 µM [3] | IC50 [4] | IC50 (Cytochrome P450 3A4) | IC50 (Cytochrome P450 2D6) | IC50 (Cytochrome P450 2C9) | IC50 (Cytochrome P450 2C19) | SMILES | other results |
| --- | --- | --- | --- | --- | --- | --- | --- | --- | --- |
| < 2 ×10⁻⁶ cm/s | 0.27 | 0.11 | 0.021 µM | – | – | – | – | N=C(N)NC(=O)c1ccc(C2CCN(C(=O)c3ccc(O)cc3)CC2)c(C(F)(F)F)c1 | – |
| ≥ 2 ×10⁻⁶ cm/s | – | – | – | – | – | – | – | CN(C)S(=O)(=O)c1ccc(C(=O)N2CCC(c3ccc(C(=O)NC(=N)N)cc3C(F)(F)F)CC2)cc1 | – |
| – | – | – | 4.71 µM | – | – | – | – | N=C(N)NC(=O)c1ccc(C2CCN(C(=O)c3ccc(-c4ccccc4)cc3)CC2)c(C(F)(F)F)c1 | – |
| – | – | – | 0.019 µM | – | – | – | – | COc1cc(C2CCN(C(C)=O)CC2)c(C(F)(F)F)cc1C(=O)NC(=N)N | – |
| – | – | – | 0.058 µM | – | – | – | – | CS(=O)(=O)c1ccccc1C(=O)N1CCC(c2ccc(C(=O)NC(=N)N)cc2C(F)(F)F)CC1 | – |
| < 2 ×10⁻⁶ cm/s | 0.18 | 0.1 | 0.019 µM | > 30 µM | > 30 µM | 29 µM | > 30 µM | N=C(N)NC(=O)c1ccc(C2CCN(C(=O)c3ccc(O)nc3)CC2)c(C(F)(F)F)c1 | – |
| – | – | – | 0.029 µM | – | – | – | – | CCCC(=O)N1CCC(c2ccc(C(=O)NC(=N)N)cc2C(F)(F)F)CC1 | – |
| ≥ 2 ×10⁻⁶ cm/s | < 0.11 | 0.39 | 0.028 µM | 0.4 µM | > 30 µM | 7 µM | – | CC(C)C(=O)N1CCC(c2ccc(C(=O)NC(=N)N)cc2C(F)(F)F)CC1 | – |
| < 2 ×10⁻⁶ cm/s | – | – | 0.052 µM | – | – | – | – | CNC(=O)c1ccc(C(=O)N2CCC(c3ccc(C(=O)NC(=N)N)cc3C(F)(F)F)CC2)cc1 | – |
| < 2 ×10⁻⁶ cm/s | – | – | 0.03 µM | – | – | – | – | CNS(=O)(=O)c1ccc(C(=O)N2CCC(c3ccc(C(=O)NC(=N)N)cc3C(F)(F)F)CC2)cc1 | – |
| < 2 ×10⁻⁶ cm/s | 0.23 | < 0.056 | 0.018 µM | 3 µM | > 30 µM | 25 µM | 15 µM | Cn1cncc1C(=O)N1CCC(c2ccc(C(=O)NC(=N)N)cc2C(F)(F)F)CC1 | – |
| ≥ 2 ×10⁻⁶ cm/s | 0.49 | < 0.06 | 0.018 µM | > 30 µM | 27 µM | 3 µM | 26 µM | N=C(N)NC(=O)c1ccc(C2CCN(C(=O)c3ccccn3)CC2)c(C(F)(F)F)c1 | – |
| – | – | – | 0.385 µM | – | – | – | – | N=C(N)NC(=O)c1ccc(C2CCN(C(=O)c3cccc(Cl)c3)CC2)c(C(F)(F)F)c1 | – |
| ≥ 2 ×10⁻⁶ cm/s | < 0.11 | 0.12 | 0.018 µM | > 30 µM | 11 µM | 0.4 µM | 0.06 µM | N=C(N)NC(=O)c1ccc(C2CCN(C(=O)c3ccncc3)CC2)c(C(F)(F)F)c1 | – |
| ≥ 2 ×10⁻⁶ cm/s | 0.32 | 0.3 | – | 6 µM | > 30 µM | 8 µM | 11 µM | N=C(N)NC(=O)c1ccc(C2CCN(C(=O)c3ccc(F)cc3)CC2)c(C(F)(F)F)c1 | – |
| – | – | – | 0.306 µM | – | – | – | – | N=C(N)NC(=O)c1ccc(C2CCN(C(=O)c3ccc(Cl)cc3)CC2)c(C(F)(F)F)c1 | – |
| – | – | – | 0.108 µM | – | – | – | – | N=C(N)NC(=O)c1ccc(C2CCN(C(=O)c3ccccc3Cl)CC2)c(C(F)(F)F)c1 | – |
| – | – | – | 0.029 µM | – | – | – | – | CCC(=O)N1CCC(c2ccc(C(=O)NC(=N)N)cc2S(C)(=O)=O)CC1 | – |
| – | – | – | 0.022 µM | – | – | – | – | CC(=O)N1CCC(c2ccc(C(=O)NC(=N)N)cc2S(C)(=O)=O)CC1 | – |

| Papp [1] | hepatic extraction ratio at 1 h, 1 µM [2] | hepatic extraction ratio at 1 h, 1 µM [3] | IC50 [4] | IC50 (Cytochrome P450 3A4) | IC50 (Cytochrome P450 2D6) | IC50 (Cytochrome P450 2C9) | IC50 (Cytochrome P450 2C19) | SMILES | other results |
| --- | --- | --- | --- | --- | --- | --- | --- | --- | --- |
| – | – | – | 0.32 µM | – | – | – | – | N=C(N)NC(=O)c1ccc(C2CCN(C(=O)c3ccc(C(F)(F)F)cc3)CC2)c(C(F)(F)F)c1 | – |
| – | – | – | 0.065 µM | – | – | – | – | N=C(N)NC(=O)c1ccc(C2CCN(C(=O)c3ccc(-n4ccnc4)cc3)CC2)c(C(F)(F)F)c1 | – |
| – | – | – | 0.064 µM | – | – | – | – | N=C(N)NC(=O)c1ccc(C2CCN(C(=O)C3CCCC3)CC2)c(C(F)(F)F)c1 | – |
| ≥ 2 ×10⁻⁶ cm/s | 0.67 | 0.46 | 0.068 µM | > 30 µM | > 30 µM | 7 µM | 5 µM | N=C(N)NC(=O)c1ccc(C2CCN(C(=O)c3ccccc3)CC2)c(C(F)(F)F)c1 | – |
| ≥ 2 ×10⁻⁶ cm/s | 0.4 | < 0.06 | 0.061 µM | > 30 µM | 10 µM | 4 µM | 16 µM | N#Cc1ccccc1C(=O)N1CCC(c2ccc(C(=O)NC(=N)N)cc2C(F)(F)F)CC1 | – |
| < 2 ×10⁻⁶ cm/s | 0.24 | < 0.056 | 0.026 µM | 24.5 µM | 12 µM | 4 µM | 28 µM | N=C(N)NC(=O)c1ccc(C2CCN(C(=O)c3ccc(C(N)=O)cc3)CC2)c(C(F)(F)F)c1 | – |
| < 2 ×10⁻⁶ cm/s | 0.15 | 0.14 | 0.06 µM | > 30 µM | > 30 µM | > 30 µM | > 30 µM | CS(=O)(=O)c1cccc(C(=O)N2CCC(c3ccc(C(=O)NC(=N)N)cc3C(F)(F)F)CC2)c1 | – |
| – | – | – | 0.047 µM | – | – | – | – | CC(C)CC(=O)N1CCC(c2ccc(C(=O)NC(=N)N)cc2C(F)(F)F)CC1 | – |
| – | – | – | 0.102 µM | – | – | – | – | N=C(N)NC(=O)c1ccc(C2CCN(C(=O)c3ccc(-c4cnco4)cc3)CC2)c(C(F)(F)F)c1 | – |
| ≥ 2 ×10⁻⁶ cm/s | – | – | 0.072 µM | – | > 30 µM | 17 µM | – | CC(C)(C)C(=O)N1CCC(c2ccc(C(=O)NC(=N)N)cc2C(F)(F)F)CC1 | Vd [5]: 1.8 L/kg; MRT [6]: 1.5 h; CL (Rattus norvegicus): 29% |
| < 2 ×10⁻⁶ cm/s | 0.68 | 0.78 | 0.027 µM | – | – | – | – | Cc1cc(C(=O)N2CCC(c3ccc(C(=O)NC(=N)N)cc3C(F)(F)F)CC2)nn1C | – |
| < 2 ×10⁻⁶ cm/s | – | – | 0.05 µM | – | – | – | – | CN(C)C(=O)c1ccc(C(=O)N2CCC(c3ccc(C(=O)NC(=N)N)cc3C(F)(F)F)CC2)cc1 | – |
| < 2 ×10⁻⁶ cm/s | 0.24 | 0.07 | 0.014 µM | 24 µM | > 30 µM | 16 µM | > 30 µM | N=C(N)NC(=O)c1ccc(C2CCN(C(=O)c3ccc(S(N)(=O)=O)cc3)CC2)c(C(F)(F)F)c1 | – |
| ≥ 2 ×10⁻⁶ cm/s | < 0.11 | < 0.056 | – | 16 µM | 17 µM | 6 µM | 5 µM | N=C(N)NC(=O)c1ccc(C2CCN(C(=O)C3CC3)CC2)c(C(F)(F)F)c1 | – |
| < 2 ×10⁻⁶ cm/s | 0.33 | < 0.06 | 0.018 µM | > 30 µM | > 30 µM | 13 µM | > 30 µM | N=C(N)NC(=O)c1ccc(C2CCN(C(=O)c3cccnc3)CC2)c(C(F)(F)F)c1 | – |
| ≥ 2 ×10⁻⁶ cm/s | – | – | 0.132 µM | – | – | – | – | COc1ccc(C(=O)N2CCC(c3ccc(C(=O)NC(=N)N)cc3C(F)(F)F)CC2)cc1 | – |
| – | – | – | 0.033 µM | – | – | – | – | N=C(N)NC(=O)c1ccc(C2CCN(C(=O)c3cccc(-c4cnco4)c3)CC2)c(C(F)(F)F)c1 | – |
| – | – | – | 0.045 µM | – | – | – | – | N=C(N)NC(=O)c1ccc(C2CCN(C(=O)c3ccc[nH]3)CC2)c(C(F)(F)F)c1 | – |
